The values below come from ChEMBL document CHEMBL4024751, “Hit-to-Lead Optimization and Discovery of 5-((5-([1,1'-Biphenyl]-4-yl)-6-chloro-1H-benzo[d]imidazol-2-yl)oxy)-2-methylbenzoic Acid (MK-3903): A Novel Class of Benzimidazole-Based Activators of AMP-Activated Protein Kinase” (J Med Chem, 2017).

In general, EC50 refers to the midpoint of the concentration-response curve. As usually defined, the bioavailability is dose-corrected exposure relative to a reference, in per cent. In general, clearance refers to a measure of how efficiently the substance is removed, as volume per time. Low values mean inefficient removal, high ones efficient removal. As usually defined, the inhibition in vivo is the drop in the measured response relative to a control, in per cent.

Structures are written as SMILES.

For one data set, the target named is AMPK alpha2/beta1/gamma1 (Homo sapiens, UniProt P54619+P54646+Q9Y478). The data set can be described thus: Agonist activity at human recombinant phosphorylated AMPK complex 7 alpha2/beta1/gamma1 expressed in baculovirus infected Sf21 cells assessed as phosphorylation of 5-FAM-labeled SAMS substrate preincubated for 30 mins in presence of AMPK activator followed by substrate addition measured after 60 mins. The gist of the method: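 Recombinant phosphorylated human AMPK complex; agonist tested as a 10-point titration up to 50 μM (∼2 nM to 50 μM in some series, ∼0.8 nM to 16 μM in others). EC50 is the average of at least two experiments. Percent maximum activation is the highest activation seen over the titration range, or the level at 50 μM.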
AMPK alpha2/beta1/gamma1, sequence (P54646 whole entry): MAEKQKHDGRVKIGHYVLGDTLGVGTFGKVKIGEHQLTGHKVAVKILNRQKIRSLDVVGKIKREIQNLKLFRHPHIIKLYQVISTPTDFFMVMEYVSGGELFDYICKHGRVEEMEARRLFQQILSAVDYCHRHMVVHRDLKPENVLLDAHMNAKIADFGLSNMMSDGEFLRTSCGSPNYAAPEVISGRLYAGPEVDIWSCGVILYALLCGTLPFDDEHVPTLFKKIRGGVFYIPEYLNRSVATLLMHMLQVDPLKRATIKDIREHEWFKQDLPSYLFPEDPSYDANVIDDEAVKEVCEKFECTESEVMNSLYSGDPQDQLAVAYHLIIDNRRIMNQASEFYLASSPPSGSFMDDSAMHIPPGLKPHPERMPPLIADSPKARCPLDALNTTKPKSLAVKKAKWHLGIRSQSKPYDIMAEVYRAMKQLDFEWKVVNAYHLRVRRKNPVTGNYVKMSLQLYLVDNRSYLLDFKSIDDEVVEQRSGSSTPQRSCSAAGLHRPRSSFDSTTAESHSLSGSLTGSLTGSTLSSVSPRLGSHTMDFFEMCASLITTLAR
AMPK alpha2/beta1/gamma1, sequence (P54619 whole entry): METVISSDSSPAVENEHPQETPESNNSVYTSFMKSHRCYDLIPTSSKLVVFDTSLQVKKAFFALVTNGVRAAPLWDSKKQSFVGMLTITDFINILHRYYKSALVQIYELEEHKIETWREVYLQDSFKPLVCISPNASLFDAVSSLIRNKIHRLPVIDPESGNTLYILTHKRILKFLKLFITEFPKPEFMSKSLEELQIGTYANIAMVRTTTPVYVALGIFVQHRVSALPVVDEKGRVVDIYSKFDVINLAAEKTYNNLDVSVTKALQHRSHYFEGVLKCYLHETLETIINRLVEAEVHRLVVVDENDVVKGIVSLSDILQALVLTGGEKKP
AMPK alpha2/beta1/gamma1, sequence (Q9Y478 whole entry): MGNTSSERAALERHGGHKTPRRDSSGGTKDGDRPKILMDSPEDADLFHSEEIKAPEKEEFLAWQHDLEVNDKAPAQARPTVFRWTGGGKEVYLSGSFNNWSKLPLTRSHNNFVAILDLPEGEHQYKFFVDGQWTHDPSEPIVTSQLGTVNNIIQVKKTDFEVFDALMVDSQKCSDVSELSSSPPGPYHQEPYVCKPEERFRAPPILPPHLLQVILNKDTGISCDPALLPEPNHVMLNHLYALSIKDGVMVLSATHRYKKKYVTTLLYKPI

The target of data set [1] is T1, AMPK alpha2/beta1/gamma1 (Homo sapiens) (UniProt P54646+P54619+Q9Y478). The data set can be described thus: Agonist activity at human recombinant phosphorylated AMPK complex 7 alpha2/beta1/gamma1 expressed in baculovirus infected Sf21 cells assessed as phosphorylation of 5-FAM-labeled SAMS substrate at 50 uM preincubated for 30 mins in presence of AMPK activator followed by substrate addition measured after 60 mins relative to AMP. The gist of the method: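 Activation of pAMPK7 is reported as percent activation at 50 μM, taken from 10-point titrations and averaged over at least two experiments.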
T1 sequence (P54619 whole entry partner): as the sequence (P54619 whole entry) above
T1 sequence (P54646 whole entry): as the sequence (P54646 whole entry) above
T1 sequence (Q9Y478 2-270 partner limits assumed): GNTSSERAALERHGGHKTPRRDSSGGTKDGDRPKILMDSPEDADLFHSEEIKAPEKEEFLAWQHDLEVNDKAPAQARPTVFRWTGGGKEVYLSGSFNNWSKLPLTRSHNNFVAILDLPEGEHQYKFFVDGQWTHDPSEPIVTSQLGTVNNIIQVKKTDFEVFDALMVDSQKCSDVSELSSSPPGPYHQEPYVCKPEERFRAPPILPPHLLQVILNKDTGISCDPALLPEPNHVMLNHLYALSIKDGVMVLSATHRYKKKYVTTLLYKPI

The target in data set [2] is T1, AMPK alpha2/beta1/gamma1 (Homo sapiens). Description: Agonist activity at human recombinant phosphorylated AMPK complex 7 alpha2/beta1/gamma1 expressed in baculovirus infected Sf21 cells assessed as phosphorylation of 5-FAM-labeled SAMS substrate at 0.002 to 50 uM preincubated for 30 mins in presence of AMPK activator followed by substrate addition measured after 60 mins relative to AMP. The gist of the method: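 Recombinant human pAMPK complexes were titrated at 10 points over about 2 nM to 50 μM. EC50 is the average of at least two experiments. %max is the highest activation seen within that range.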

The target is the same in data set [3]. The data set can be described thus: Agonist activity at human recombinant phosphorylated AMPK complex 7 alpha2/beta1/gamma1 expressed in baculovirus infected Sf21 cells assessed as phosphorylation of 5-FAM-labeled SAMS substrate at 0.0008 to 16 uM preincubated for 30 mins in presence of AMPK activator followed by substrate addition measured after 60 mins relative to AMP. The gist of the method: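 Recombinant human pAMPK7 was titrated at 10 points over about 0.8 nM to 16 μM. EC50 is the average of at least two experiments. Percent maximum activation is the highest activation seen within that range.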

Data set [4] deals with Mus musculus. Description: Dose normalized AUC in po dosed C57BL/6 mouse administered via gavage by LC-MS/MS analysis. The data set is classed as ADME, organism-based. As to conditions: in vivo. In outline:
(§1)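 C57BL/6 mice were dosed 2 mg/kg IV and 10 mg/kg PO. Reported parameters: plasma clearance, Vdss, terminal t1/2, Cmax, tmax and oral bioavailability F. AUCN is the plasma AUC after PO dosing normalized to dose.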

Data set [5] in a line: Volume of distribution at steady state in BCRP knockout mouse by LC-MS/MS analysis. Type of data set: ADME. As to conditions: in vivo, read-out: Vdss.
A short description of data set [6]: Oral bioavailability in C57BL/6 mouse by LC-MS/MS analysis. The data set is classed as ADME, organism-based. As to conditions: in vivo. The gist of the method: as §1
The nature of data set [7]: Oral bioavailability in BCRP knockout mouse by LC-MS/MS analysis. The data set is classed as ADME, organism-based. As to conditions: in vivo.
A short description of data set [8]: Plasma clearance in BCRP knockout mouse by LC-MS/MS analysis. The data set is classed as ADME.
Data set [9] in a line: Plasma clearance in C57BL/6 mouse by LC-MS/MS analysis. The data set is classed as ADME. The gist of the method:
as §1

Data set [10] is described as follows: Terminal half life in C57BL/6 mouse by LC-MS/MS analysis. The data set is classed as ADME. As to conditions: in vivo, read-out: beta t1/2 (converted). In outline:
as §1

Data set [11] can be described thus: Volume of distribution at steady state in C57BL/6 mouse by LC-MS/MS analysis. Type of data set: ADME. As to conditions: in vivo, read-out: Vdss. In outline:
as §1

The test system of data set [12] is Mus musculus. The data set can be described thus: In vivo agonist activity at AMPK C57BL/6 mouse assessed as inhibition of de novo lipogenesis at 100 mg/kg, po administered via gavage. The data set is classed as functional. As to conditions: C57BL/6, po.
For data set [13], the system named is Mus musculus. Description: Dose normalized AUC in BCRP knockout mouse administered through oral gavage by LC-MS/MS analysis. As to conditions: in vivo. The data set is classed as ADME.
The subject of data set [14] is Mus musculus. Description: In vivo agonist activity at AMPK in C57BL/6 mouse assessed as inhibition of de novo lipogenesis at 30 mg/kg, ip. The data set is classed as functional. As to conditions: C57BL/6, ip.
The nature of data set [15]: Apparent permeability of compound in pig LLC-PK1 cells by HPLC analysis. Type of data set: ADME, cell-based, Sus scrofa. As to conditions: llc-pk1. In outline:
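LLC-PK1 monolayer on polycarbonate filter. Compound in HBSS added to the apical or basolateral side. Both sides sampled at end of incubation and quantified by HPLC. Papp is the mean of A→B and B→A values.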

Data set [16] can be described thus: Terminal half life in BCRP knockout mouse by LC-MS/MS analysis. Type of data set: ADME. As to conditions: in vivo, read-out: beta t1/2 (converted).

As for `O=C(O)c1ccccc1Sc1nc2cc(Cl)c(Cl)cc2[nH]1`, the EC50 on AMPK alpha2/beta1/gamma1 amounted to 8.1 µM. In data set [1], the %max is 130%.

Take `O=C(O)CCc1nc2cc(Cl)c(-c3ccccc3)cc2[nH]1`: the EC50 at AMPK alpha2/beta1/gamma1 stood at 8 µM. The %max in [1] came out at 130%.

Take `O=C(O)Cc1cccc(Sc2nc3cc(Cl)c(Cl)cc3[nH]2)c1`: on AMPK alpha2/beta1/gamma1, the EC50 stood at 2.9 µM. In addition, the %max in data set [1] turned out to be 140%.

For the molecule `O=C(O)CCSc1nc2cc(Cl)c(Cl)cc2[nH]1`, the EC50 at AMPK alpha2/beta1/gamma1 was 8.5 µM. For the same molecule, the %max in [1] worked out at 130%.

`O=C(O)CSc1nc2cc(Cl)c(Cl)cc2[nH]1`: at AMPK alpha2/beta1/gamma1, the EC50 came to 4 µM. Moreover, the %max in [1] was found to be 130%.

For the molecule `O=C(O)c1cccc(Sc2nc3cc(-c4ccc(-c5ccccc5O)cc4)c(Cl)cc3[nH]2)c1`, at AMPK alpha2/beta1/gamma1, the EC50 is 0.029 µM. Moreover, the %max in data set [2] worked out at 100%.

With `O=C(O)CCc1nc2cc(Cl)c(Br)cc2[nH]1`, in data set [1], the %max turned out to be 44%.

`O=C(O)c1csc(Sc2nc3cc(Cl)c(Cl)cc3[nH]2)n1`: on AMPK alpha2/beta1/gamma1, the EC50 turned out to be 2.6 µM. Further, the %max in data set [1] stood at 76%.

Turning to `O=C(O)CCc1nc2cc(Cl)c(Cl)cc2[nH]1`, on AMPK alpha2/beta1/gamma1, the EC50 amounted to 36 µM. For the same molecule, in data set [1], the %max worked out at 78%.

With `Cc1ccc(Oc2nc3cc(C#Cc4ccccc4)c(Cl)cc3[nH]2)cc1C(=O)O`, the %max in [3] worked out at 240%. Besides, the EC50 on AMPK alpha2/beta1/gamma1 turned out to be 0.007 µM.

Turning to `O=C(O)CCc1nc2cc(Cl)c(-c3ccc(-c4ccccc4)cc3)cc2[nH]1`, at AMPK alpha2/beta1/gamma1, the EC50 was found to be 6 µM. Besides, in data set [1], the %max was 130%.

`O=C(O)CCc1nc2cc(Cl)ccc2[nH]1`: the %max in data set [1] is 41%.

`O=C(O)c1ccc(Sc2nc3cc(Cl)c(Cl)cc3[nH]2)cc1`: the %max in data set [1] amounted to 35%.

As for `O=C(O)c1cc(Oc2nc3cc(C#Cc4ccccc4)c(Cl)cc3[nH]2)ccc1Cl`, the %max in [3] stood at 250%. Moreover, the concentration giving a half-maximal response (EC50) on AMPK alpha2/beta1/gamma1 worked out at 0.015 µM.

`O=C(O)c1cc(Oc2nc3cc(-c4ccc(-c5ccccc5)cc4)c(Cl)cc3[nH]2)ccc1Cl`: the %max in data set [3] was determined as 310%. Besides, the EC50 at AMPK alpha2/beta1/gamma1 stood at 0.032 µM.

As for `O=C(O)CSc1nc2cc(-c3ccc(-c4ccccc4)cc3)c(Cl)cc2[nH]1`, the AUC/dose was determined as 0.05 µM·kg·h/mg in the data set with Mus musculus [4] and 11.4 µM·kg·h/mg with Mus musculus [13]. Moreover, the Vd in [5] came out at 2.6 L/kg; in [11], 6.7 L/kg. Further, the bioavailability in [6] was 7%; in data set [7], 77%. Further, the clearance in [8] was 2.9 mL/min/kg; in data set [9] it was 60 mL/min/kg. In addition, the results for the half-life in data set [10] and in data set [16] were 2.8 h and 10.8 h, respectively. For the same molecule, the half-maximal effective concentration (EC50) on AMPK alpha2/beta1/gamma1 turned out to be 0.15 µM. Moreover, in the data set with Mus musculus [12], the inhibition in vivo at 100 mg/kg worked out at 20%. Also, in data set [2], the %max was 260%. In the data set on Mus musculus [14], the inhibition in vivo at 30 mg/kg is 40%. Further, the Papp entry in [15] is recorded as “Permeable”.

Turning to `Cc1ccc(Oc2nc3cc(-c4ccc(-c5ccccc5O)cc4)c(Cl)cc3[nH]2)cc1C(=O)O`, in data set [3], the %max turned out to be 230%. In addition, the EC50 on AMPK alpha2/beta1/gamma1 came to 0.003 µM.

With `O=C(O)CCc1nc2ccccc2[nH]1`, the %max in [1] came out at 14%.

For `Cc1cc2nc(CCC(=O)O)[nH]c2cc1C`, in data set [1], the %max is 19%.

For the molecule `O=C(O)c1ccccc1-c1nc2cc(Cl)c(Cl)cc2[nH]1`, the %max in [1] was 6%.

As for `O=C(O)c1cccc(Sc2nc3cc(-c4ccc(-c5ccccc5)cc4)c(Cl)cc3[nH]2)c1`, the EC50 at AMPK alpha2/beta1/gamma1 amounted to 0.8 µM. Also, the %max in [2] is 200%.

As to `Cc1ccc(Oc2nc3cc(-c4ccc(-c5ccn[nH]5)cc4)c(Cl)cc3[nH]2)cc1C(=O)O`, in data set [3], the %max is 260%. Moreover, at AMPK alpha2/beta1/gamma1, the EC50 was determined as 0.011 µM.

`O=C(O)CSc1nc2cc(C#Cc3ccccc3)c(Cl)cc2[nH]1`: at AMPK alpha2/beta1/gamma1, the EC50 amounted to 0.2 µM. Moreover, in data set [2], the %max worked out at 320%.

With `O=C(O)c1cccc(-c2nc3cc(Cl)c(Cl)cc3[nH]2)c1`, in data set [1], the %max was found to be 10%.

As for `Cc1ccc(Oc2nc3cc(-c4ccc5c(ccn5C)c4)c(Cl)cc3[nH]2)cc1C(=O)O`, the %max in data set [3] was 340%. Besides, the EC50 on AMPK alpha2/beta1/gamma1 was 0.002 µM.

On to `O=C(O)c1cccc(Oc2nc3cc(-c4ccc(-c5ccccc5)cc4)c(Cl)cc3[nH]2)c1`, for which, in [3], the %max came out at 260%. The EC50 on AMPK alpha2/beta1/gamma1 was found to be 0.061 µM.

In the case of `O=C(O)c1cccc(Sc2nc3cc(Cl)c(Cl)cc3[nH]2)c1`, the EC50 on AMPK alpha2/beta1/gamma1 was found to be 7.4 µM. Moreover, the %max in [1] was determined as 150%.

On to `O=C(O)CC[S+]([O-])c1nc2cc(Cl)c(Cl)cc2[nH]1` (configuration not stated), for which the %max in data set [1] came to 15%.

For the molecule `COc1ccc2[nH]c(CCC(=O)O)nc2c1`, the %max in data set [1] was 14%.
